The source made the active and inactive calls. The rule behind the calls is not given here.
Key:
[1] = target: T1, Monoglyceride lipase (Rattus norvegicus) (UniProt Q8R431); assay: Inhibition of MAGL in rat brain microsome using pyrenylbutanamide as substrate after 60 mins by HPLC analysis; type: microsomes
T1 sequence (whole entry): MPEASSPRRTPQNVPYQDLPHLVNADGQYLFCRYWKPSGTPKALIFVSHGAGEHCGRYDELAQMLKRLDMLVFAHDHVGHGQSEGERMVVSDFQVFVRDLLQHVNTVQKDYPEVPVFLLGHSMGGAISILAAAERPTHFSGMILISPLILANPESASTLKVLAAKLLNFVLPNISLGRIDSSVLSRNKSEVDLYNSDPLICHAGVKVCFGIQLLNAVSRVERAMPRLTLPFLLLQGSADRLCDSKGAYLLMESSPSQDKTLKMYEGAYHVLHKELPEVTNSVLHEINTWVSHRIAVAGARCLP
Summary of the method: (§1)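 Rat brain preparations were used as the FAAH or MAGL enzyme source. Compounds were tested at 10 μM and the extract at 50 μg/mL, read as percent inhibition.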

[2] = target: T2, Fatty-acid amide hydrolase 1 (Rattus norvegicus) (UniProt P97612); assay: Inhibition of FAAH in rat brain microsome using pyrenylbutanamide as substrate after 60 mins by HPLC analysis; type: microsomes; summary of the method: as §1
T2 sequence (whole entry): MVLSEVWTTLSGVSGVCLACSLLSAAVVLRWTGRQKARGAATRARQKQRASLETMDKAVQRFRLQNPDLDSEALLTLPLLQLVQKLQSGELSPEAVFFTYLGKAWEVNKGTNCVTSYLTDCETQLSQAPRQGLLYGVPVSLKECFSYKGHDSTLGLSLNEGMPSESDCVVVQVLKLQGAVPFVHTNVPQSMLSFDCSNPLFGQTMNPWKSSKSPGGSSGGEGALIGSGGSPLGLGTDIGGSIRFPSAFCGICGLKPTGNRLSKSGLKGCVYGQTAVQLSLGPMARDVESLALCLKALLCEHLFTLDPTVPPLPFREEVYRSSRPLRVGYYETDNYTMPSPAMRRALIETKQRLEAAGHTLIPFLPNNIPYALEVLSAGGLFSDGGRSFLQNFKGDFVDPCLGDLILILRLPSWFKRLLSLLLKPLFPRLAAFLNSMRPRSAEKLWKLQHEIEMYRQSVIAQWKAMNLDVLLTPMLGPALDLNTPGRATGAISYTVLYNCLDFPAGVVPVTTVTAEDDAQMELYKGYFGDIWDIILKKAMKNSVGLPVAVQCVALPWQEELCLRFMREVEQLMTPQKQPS

[3] = target: G-protein coupled receptor 55 (Homo sapiens) (UniProt Q9Y2T6); assay: Antagonist activity at human GPR55 expressed in CHO cells assessed as inhibition of LPI-induced beta-arrestin translocation at 10 uM after 90 mins by luminescence assay; type: cell-based
G-protein coupled receptor 55 (Homo sapiens), sequence (Q9Y2T6 whole entry, the tested form may be a part): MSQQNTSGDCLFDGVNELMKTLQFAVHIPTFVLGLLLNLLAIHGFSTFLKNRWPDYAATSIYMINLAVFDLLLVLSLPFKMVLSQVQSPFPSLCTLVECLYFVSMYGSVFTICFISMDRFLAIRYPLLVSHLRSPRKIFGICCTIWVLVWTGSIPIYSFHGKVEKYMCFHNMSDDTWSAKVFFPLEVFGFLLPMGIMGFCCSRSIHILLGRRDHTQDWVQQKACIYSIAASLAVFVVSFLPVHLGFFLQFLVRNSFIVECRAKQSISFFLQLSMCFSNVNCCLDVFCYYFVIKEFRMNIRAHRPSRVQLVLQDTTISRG
Summary of the method: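 Human GPR55 expressed recombinantly in CHO cells. β-Arrestin recruitment stimulated by LPI (1 μM) was read as luminescence by β-galactosidase enzyme fragment complementation. Test agents at 10 μM, extract at 50 μg/mL, with the LPI response set to 100%. KB derived from the rightward shift of the LPI concentration-response curve with antagonist present at 10 μM. Three independent experiments in duplicate.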

[4] = target: T3, Cannabinoid receptor 2 (Homo sapiens, UniProt P34972); assay: Displacement of [3H]CP55,940 from recombinant human CB2 receptor expressed in CHO cells after 2 hrs by liquid scintillation counting; type: cell-based
T3 sequence (P34972 whole entry): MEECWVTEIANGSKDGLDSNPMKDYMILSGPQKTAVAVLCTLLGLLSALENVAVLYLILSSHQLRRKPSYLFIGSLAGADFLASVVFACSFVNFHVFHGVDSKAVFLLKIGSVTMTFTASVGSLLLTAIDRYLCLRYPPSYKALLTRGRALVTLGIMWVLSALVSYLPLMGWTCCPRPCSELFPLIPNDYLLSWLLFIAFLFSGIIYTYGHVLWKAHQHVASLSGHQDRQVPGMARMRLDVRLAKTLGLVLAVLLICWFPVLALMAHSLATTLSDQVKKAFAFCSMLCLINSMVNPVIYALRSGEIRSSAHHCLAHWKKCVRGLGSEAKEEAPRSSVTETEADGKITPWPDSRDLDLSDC

[5] = target: T4, Cannabinoid receptor 1 (Homo sapiens, UniProt P21554); assay: biochemical; type: cell-based, CHO
T4 sequence (P21554 whole entry): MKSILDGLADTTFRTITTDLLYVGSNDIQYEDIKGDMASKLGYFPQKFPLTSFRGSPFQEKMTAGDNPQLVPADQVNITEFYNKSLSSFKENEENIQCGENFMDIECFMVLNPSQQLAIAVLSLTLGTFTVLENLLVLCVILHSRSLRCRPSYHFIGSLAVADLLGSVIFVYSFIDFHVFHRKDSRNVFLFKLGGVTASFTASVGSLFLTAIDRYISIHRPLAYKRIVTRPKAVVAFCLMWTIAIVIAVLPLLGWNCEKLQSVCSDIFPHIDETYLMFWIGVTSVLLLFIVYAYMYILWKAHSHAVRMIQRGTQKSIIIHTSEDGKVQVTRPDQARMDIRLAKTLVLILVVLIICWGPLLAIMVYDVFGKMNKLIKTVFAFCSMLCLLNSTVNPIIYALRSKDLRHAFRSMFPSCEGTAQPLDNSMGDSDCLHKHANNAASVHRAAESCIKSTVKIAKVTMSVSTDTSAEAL

[6] = target: T3, Cannabinoid receptor 2; assay: Partial agonist activity at recombinant human CB2 receptor expressed in CHO cells assessed as inhibition of forskolin-induced cAMP accumulation at 100 uM after 5 mins by cAMP-competition binding assay relative to CP55,940; type: functional, cell-based
Summary of the method: (§2)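 CHO cells recombinantly expressing human CB1 or CB2 receptor; forskolin (10 μM)-stimulated cAMP accumulation inhibited by test compound over a concentration range. Efficacy measured at 100 μM relative to the maximal effect of full agonist CP55,940 (1 μM) = 100%. EC50 from concentration-response curves; at least three independent experiments in duplicate, means ± SEM.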

[7] = target: G-protein coupled receptor 55 (Homo sapiens) (UniProt Q9Y2T6); assay: Antagonist activity at human GPR55 expressed in CHO cells assessed as inhibition of LPI-induced beta-arrestin translocation after 90 mins by luminescence assay; type: cell-based
Summary of the method: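 CHO cells expressing human GPR55; β-arrestin recruitment read as luminescence by β-galactosidase enzyme fragment complementation. LPI agonist curves run with and without test compound at 10 μM, giving a parallel shift from which KB was derived; single-point inhibition tested against LPI at 1 μM (100%). Three independent experiments in duplicate, means ± SEM.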

[8] = target: T4, Cannabinoid receptor 1; assay: Agonist activity at recombinant human CB1 receptor expressed in CHO cells assessed as inhibition of forskolin-induced cAMP accumulation at 100 uM after 5 mins by cAMP-competition binding assay relative to CP55,940; type: functional, cell-based
Summary of the method: (§3)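 Forskolin (10 μM)-stimulated cAMP accumulation in CHO cells stably expressing the human CB1 or CB2 receptor. Test agents at 100 μM. Efficacy given as a percentage of the maximal effect of the full agonist CP55,940 (1 μM), taken as 100%. At least three independent experiments, each run in duplicate.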

[9] = target: T4, Cannabinoid receptor 1; assay: Agonist activity at recombinant human CB1 receptor expressed in CHO cells assessed as inhibition of forskolin-induced cAMP accumulation after 5 mins by cAMP-competition binding assay; type: functional, cell-based
[10] = target: T3, Cannabinoid receptor 2; conditions: CHO, 10 uM
[11] = target: T3, Cannabinoid receptor 2; assay: Agonist activity at recombinant human CB2 receptor expressed in CHO cells assessed as inhibition of forskolin-induced cAMP accumulation at 100 uM after 5 mins by cAMP-competition binding assay relative to CP55,940; type: functional, cell-based; summary of the method: as §3
[12] = target: T3, Cannabinoid receptor 2; assay: Agonist activity at recombinant human CB2 receptor expressed in CHO cells assessed as inhibition of forskolin-induced cAMP accumulation after 5 mins by cAMP-competition binding assay; type: functional, cell-based
[13] = system: CHO; assay: Ratio of EC50 for recombinant human CB1 receptor expressed in CHO cells to recombinant human CB2 receptor expressed in CHO cells assessed as inhibition of forskolin-induced cAMP accumulation; type: cell-based
[14] = target: T4, Cannabinoid receptor 1; assay: Partial agonist activity at recombinant human CB1 receptor expressed in CHO cells assessed as inhibition of forskolin-induced cAMP accumulation at 100 uM after 5 mins by cAMP-competition binding assay relative to CP55,940; type: functional, cell-based; summary of the method: as §2

SMILES: C=CCc1ccc(O)c(-c2cc(CC(O)CO)ccc2O)c1 (racemic)
- inhibition [1]: inactive
- inhibition [2]: inactive
- inhibition [3]: 4%
- Ki [4]: > 10 µM
- Ki [5]: > 10 µM

SMILES: CCCc1ccc(O)c(-c2cc(CCC)ccc2O)c1
- inhibition [1]: inactive
- inhibition [2]: inactive
- EC50 [6]: 0.17 µM
- inhibition [3]: 96%
- Kb [7]: 13.3 µM
- Efficacy [8]: 124%
- EC50 [9]: 9.01 µM
- Ki [4]: 0.416 µM
- Ki [5]: 2.26 µM
- Efficacy [10]: 49%

SMILES: C=CCc1ccc(O)c(-c2ccc(O)c(CC=C)c2)c1 [HONOKIOL]
- inhibition [1]: inactive
- inhibition [2]: inactive
- inhibition [3]: 42%
- Efficacy [11]: 0%
- Efficacy [8]: 168%
- EC50 [9]: > 10 µM
- Ki [4]: 5.61 µM
- Ki [5]: 6.46 µM

SMILES: C/C=C/c1ccc(O)c(-c2cc(/C=C/C)ccc2O)c1
- inhibition [1]: inactive
- inhibition [2]: inactive
- inhibition [3]: 0%
- Efficacy [11]: 55%
- Efficacy [8]: 134%
- EC50 [12]: 8.73 µM
- EC50 [9]: > 10 µM
- Ki [4]: 3.14 µM
- Ki [5]: > 10 µM

SMILES: CCCCCCC(C)(C)c1ccc([C@@H]2C[C@H](O)CC[C@H]2CCCO)c(O)c1
- inhibition [3]: 92%
- Kb [7]: 1.89 µM

SMILES: C=CCc1ccc(O)c(-c2cc(CC=C)ccc2O)c1 [MAGNOLOL]
- Ratio EC50 [13]: 6
- inhibition [1]: inactive
- inhibition [2]: inactive
- EC50 [14]: 18.3 µM
- EC50 [6]: 3.28 µM
- inhibition [3]: 0%
- Efficacy [11]: 31%
- Efficacy [8]: 62%
- Ki [4]: 1.44 µM
- Ki [5]: 3.15 µM
